For 12 compounds, IC50 results are on record in ChEMBL document CHEMBL1155046, “Chemical constituents of Aristolochia constricta: antispasmodic effects of its constituents in guinea-pig ileum and isolation of a diterpeno-lignan hybrid” (2008).

As a reminder, the IC50 is the concentration that inhibits the measured activity by half.

SMILES strings stand for the structures.

Test [1] concerns Ileum. Put plainly: Antispasmodic activity in guinea pig ileum assessed as inhibition of electrically-induced smooth muscle contraction. The format is functional, Cavia porcellus. The procedure, abridged: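 Male albino guinea-pig ileum (300-450 g) held under 1 g tension in Krebs-Henseleit at 38.5 °C, gassed 95% O2/5% CO2. Transmural stimulation through platinum ring electrodes: supramaximal 38.6 V, 0.2 Hz, 0.3 ms square pulses. Once twitch was stable, compounds added cumulatively at 10, 30, 100 µM. Isotonic recording, contraction as % of control. IC50 calculated. Mean ± SEM from 4-5 animals. DMSO vehicle <1% final.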

Test [2] deals with Ileum. The experiment in a line: Antispasmodic activity in guinea pig ileum assessed as inhibition of acetylcholine-induced smooth muscle contraction. The format is functional, Cavia porcellus. The procedure, abridged: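 Ileum from male albino guinea pigs (300-450 g) in Krebs-Henseleit solution, 1 g tension, 10 mL bath, 38.5 °C, 95% O2/5% CO2. After 0.5 h equilibration, checked with 3 µM ACh three times. Samples (10, 30, 100 µM) added noncumulatively 20 min before 3 µM ACh. Contraction recorded isotonically, expressed as % of untreated ACh height. IC50 calculated. Mean ± SEM, 4-5 animals. DMSO <1% final.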

For the compound `OC[C@H](Cc1ccc2c(c1)OCO2)[C@H](CO)Cc1ccc2c(c1)OCO2` [DIHYDROCUBEBIN], the IC50 was greater than 100 µM with Ileum [1] and 40.4 µM in the test on Ileum [2].

As to `C=C1C[C@@]23CC[C@H]4[C@@](C)(CCC[C@]4(C)C(=O)O)[C@@H]2CCC1C3`, the results for the IC50 in the test with Ileum [1] and in the test with Ileum [2] were 28.2 µM and 25.4 µM, respectively.

For the compound `O=C1OC[C@H](Cc2ccc3c(c2)OCO3)[C@H]1Cc1ccc2c(c1)OCO2` [HINOKININ], the IC50 in the test with Ileum [1] turned out to be 69.8 µM; with Ileum [2], 27.3 µM.

For the compound `COc1cc(C[C@H]2CO[C@@H](O)[C@@H]2Cc2ccc3c(c2)OCO3)ccc1O`, the results for the 50% inhibitory concentration (IC50) with Ileum [1] and with Ileum [2] were 52.8 µM and 39.5 µM, respectively.

Consider `CC1(C)CCC[C@]2(C)[C@@H]1CC[C@@]13C[C@H](CC[C@H]12)[C@@](O)(CO)C3`, for which the IC50 in the test with Ileum [1] and with Ileum [2] was greater than 100 µM throughout.

As to `COc1cc(C[C@H]2C(=O)OC[C@@H]2Cc2ccc3c(c2)OCO3)ccc1O`, the values for the IC50 with Ileum [1] and with Ileum [2] were 58.3 µM and 26.8 µM, respectively.

In the case of `CC1(C)CCC[C@]2(C)[C@@H]1CC[C@]13C=C(COC4OC[C@H](Cc5ccc6c(c5)OCO6)[C@H]4Cc4ccc5c(c4)OCO5)[C@@H](CC[C@H]12)C3` (some centres undefined), the IC50 with Ileum [1] and in the test on Ileum [2] was greater than 100 µM throughout.

`O[C@H]1OC[C@H](Cc2ccc3c(c2)OCO3)[C@H]1Cc1ccc2c(c1)OCO2`: the concentration for half-maximal inhibition (IC50) worked out at 51.6 µM in the test on Ileum [1] and 23.6 µM with Ileum [2].

`COc1cc2c(cc1C)C(=O)CCC2C` (single isomer, unassigned; (+)): the IC50 in the test on Ileum [1] was greater than 100 µM; in the test on Ileum [2], 89.8 µM.

On to `COc1cccc2c1cc([N+](=O)[O-])c1c(C(=O)O)cc3c(c12)OCO3` [ARISTOLOCHIC ACID], for which the half-inhibitory concentration (IC50) is 64 µM in the test on Ileum [1] and greater than 100 µM with Ileum [2].

For `CC1(C)CCC[C@]2(C)[C@@H]1CC[C@]13C=C(CO)[C@@H](CC[C@H]12)C3`, the IC50 is 34.1 µM with Ileum [1] and greater than 100 µM with Ileum [2].

On to `COc1ccc(CCN(C)CCCC(C#N)(c2ccc(OC)c(OC)c2)C(C)C)cc1OC` (centres undefined) [VERAPAMIL], for which the values for the 50% inhibitory concentration (IC50) in the test with Ileum [1] and in the test on Ileum [2] were 0.25 µM and 0.28 µM, respectively.
